An excerpt weighted towards active compounds, which were near 4.6% of everything screened.
TAAR1 antagonist: human TAAR1 antagonism. Q96RJ0. inhibition, % at 3 µM. CHO RD-HGA16 TAAR1, Fluo-8 calcium fluorescence, antagonist. 360,000 compounds, 1.5% hits;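 active means inhibition above a per-plate cutoff, the mean inhibition of test compounds on that plate plus 3 SD, cut at about 49% in these data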
Target sequence (Q96RJ0 whole entry, looked up): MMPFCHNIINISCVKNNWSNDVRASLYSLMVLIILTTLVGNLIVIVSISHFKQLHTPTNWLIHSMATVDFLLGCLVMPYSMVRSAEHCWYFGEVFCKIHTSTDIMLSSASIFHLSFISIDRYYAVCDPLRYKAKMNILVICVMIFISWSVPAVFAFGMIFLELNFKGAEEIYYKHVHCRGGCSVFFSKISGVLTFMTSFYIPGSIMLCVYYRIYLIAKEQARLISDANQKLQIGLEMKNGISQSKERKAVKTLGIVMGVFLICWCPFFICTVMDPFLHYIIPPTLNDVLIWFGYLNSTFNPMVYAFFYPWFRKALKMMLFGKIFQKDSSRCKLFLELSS
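Assay system: CHO-derived RD-HGA16 cells stably expressing human TAAR1 plus Gα16. Timing: 140 s kinetic read after compound, 140 s after agonist. Technique: kinetic Fluo-8 calcium fluorescence measurement. Measure: % inhibition of agonist calcium response.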
OX1R antag-1: antagonists of human orexin 1 receptor (OX1R); O43613; OX1R-expressing cells, FRET antagonist read-out; inhibition, % at 6.6 µM; 330,000 compounds, 1.8% hits; in the data active means inhibition mostly above about 38%, no sharp cut-off; inactive means mostly below about 40%
GPR7 antag: blocks human GPR7 receptor signaling | 290,000 compounds, 1.1% hits | P48145 | GPR7-expressing cells, fluorescence antagonist assay | AID 1861 | inhibition, % at 4.4 µM; in the data active means inhibition above about 16%, passing the limit was not always enough;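 further: cells stimulated with the agonist NPW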
Target sequence (P48145 whole entry, looked up): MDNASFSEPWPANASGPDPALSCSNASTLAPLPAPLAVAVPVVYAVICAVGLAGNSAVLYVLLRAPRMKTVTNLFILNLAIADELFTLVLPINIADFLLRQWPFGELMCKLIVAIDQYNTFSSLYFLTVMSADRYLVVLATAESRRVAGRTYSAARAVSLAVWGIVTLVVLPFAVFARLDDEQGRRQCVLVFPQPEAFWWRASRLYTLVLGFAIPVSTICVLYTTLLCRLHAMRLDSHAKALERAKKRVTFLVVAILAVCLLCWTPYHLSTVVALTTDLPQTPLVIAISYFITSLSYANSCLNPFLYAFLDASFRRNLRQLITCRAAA
CHO parental Ca: signal in parental CHO cells, OX1R antagonist counter-screen | 330,000 compounds, 0.63% hits | parental CHO-K1, ATP-induced calcium, Fluo-8 fluorescence | AID 463079 | inhibition, % at 5.6 µM;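 active means inhibition above that plate's mean sample inhibition plus 3 SD, cut at about 26% in these data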
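Material: parental CHO cells / Compound: single nominal dose of 5.6 µM per compound / Signal: Fluo-8 fluorescence / Replicates: singlicate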
TAAR1 ag: human TAAR1 agonism | Q96RJ0 | CHO RD-HGA16 TAAR1, Fluo-8 calcium fluorescence; vehicle wells 0%, saturating PEA agonist 100% | activation, % at 3 µM | 360,000 compounds, 0.99% hits | AID 624467;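 active means activation above the mean activation of all test compounds in the run plus 3 SD, cut at about 38% in these data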
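Test system: RD-HGA16 (CHO) cells co-expressing Gα16 and hTAAR1 / Benchmarks: DMSO vehicle as 0%, PEA at EC100 as 100% / Repeats: no replicates (n 1) / Measure: % activation from peak over basal fluorescence ratio, DMSO-to-PEA scaled / Timing: 17-24 h plating, Fluo-8 75 min 37 °C, 30 min RT / Technique: kinetic Fluo-8 calcium fluorescence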
OX1R antag-2: antagonists of human orexin 1 receptor | O43613 | CHO/OX1R cells, Fluo-8 calcium fluorescence, orexin A | inhibition, % at 5 µM | 330,000 compounds, 0.43% hits;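 active means inhibition above its plate's threshold, mean inhibition of all tested compounds on the plate plus 3 SD, cut at about 37% in these data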
GPR7 antag cf: confirmation of human GPR7 antagonists; AID 1952; shares compounds with GPR7 antag; inhibition, % at 4.4 µM; GPR7-expressing cells, calcium fluorescence antagonist mode; 2,400 compounds, 52% hits; in the data active means inhibition above about 24%;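 further: stimulated with the GPR7 agonist NPW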
MCHR1 antag: antagonizes human MCHR1, a GPR7 antagonist counter-screen; shares compounds with GPR7 antag; MCHR1-expressing cells, fluorescence antagonist assay; inhibition, % at 4.4 µM; 2,400 compounds, 62% hits; in the data active means inhibition above about 22%
Numbers stand for hits; i = inactive; nt = no result given.

SMILES	TAAR1 antagonist	OX1R antag-1	GPR7 antag	CHO parental Ca	TAAR1 ag	OX1R antag-2	GPR7 antag cf	MCHR1 antag
O=C(Nc1ccc(Cl)c(Cl)c1)c1ccc2c(c1)OCO2	i	i	27.2	i	i	i	i	31.6
N#C/C(=C\c1ccccc1)C(=O)NCc1ccc(F)cc1	i	i	22	i	i	i	43	47
O=c1c2ccccc2ncn1CCOCCOc1ccc([N+](=O)[O-])cc1	i	i	i	i	i	i	nt	nt
CC(=O)NCC1COc2ccccc2O1 (centres undefined)	i	i	i	i	i	i	nt	nt
CCC(=O)Nc1ccc(N2CCN(C(=O)c3cccs3)CC2)cc1	i	i	i	i	i	i	nt	nt
CCOc1ccc(N(C)S(=O)(=O)c2cc(-c3cc(C)no3)ccc2C)cc1	65	i	32	i	i	i	i	74
N#Cc1nc(COc2ccc(Cl)cc2)oc1N1CCN(Cc2ccccc2)CC1	i	i	48	i	i	i	50	47
O=C(Cc1ccc([N+](=O)[O-])cc1)Nc1cccc(C(F)(F)F)c1	i	i	39	28	i	i	30	57
CCOc1ncccc1C(=O)N1CCN(c2cccc(C)c2C)CC1	i	nt	28	nt	i	nt	i	34
COCc1cc(C)nc(SCc2ccc([N+](=O)[O-])cc2)c1C#N	i	i	29.3	i	i	i	i	i
CCOc1cc(S(=O)(=O)Nc2ccc(Cl)cn2)ccc1Cl	i	i	i	i	i	i	nt	nt
CC(=O)Nc1ccc(S(=O)(=O)N2CCN(c3nc4ccccc4n3CC(C)C)CC2)cc1	i	nt	27	nt	i	nt	i	i
CSc1nc(C)cc(-c2cc(C(=O)Nc3ccccc3)on2)n1	nt	i	nt	i	nt	i	nt	nt
Cc1ccccc1S(=O)(=O)Cc1ccc(C(=O)NC(C)c2ccc3c(c2)OCCO3)o1 (centres undefined)	i	i	i	i	i	i	nt	nt
CCCC(c1nnnn1C1CCCCC1)N1CCN(C2CCCC2)CC1 (centres undefined)	i	i	22	i	i	i	i	i
CCOC(=O)C1(C)CCCN(C(=O)COc2ccccc2)C1 (centres undefined)	i	nt	nt	nt	i	nt	nt	nt
Brc1cc2c(cc1/C=N/Nc1nc(N3CCCCC3)nc(N3CCCCC3)n1)OCO2	nt	nt	25	nt	nt	nt	i	i
CC(OC(=O)CCCNC(=O)c1ccc(Cl)cc1)C(=O)N(C)Cc1ccccc1 (centres undefined)	i	i	35	i	i	i	i	i
Cc1ccc([N+](=O)[O-])cc1NC(=O)Nc1cccc(F)c1	i	nt	40	nt	i	nt	63	65
COc1ccc(NC(=O)CS(=O)CC(=O)NCC2OCCc3ccccc32)cc1 (centres undefined)	i	i	i	i	i	i	nt	nt
Nc1[nH]c(C(=O)c2ccccc2)c(-c2cccc3ccccc23)c1C(=O)c1ccc(Br)cc1	i	nt	nt	nt	i	nt	nt	nt
C=CCNc1oc(COc2ccc(C)cc2)nc1C#N	i	i	24	i	i	i	i	i
CCn1c(NCc2ccc(N(C)C)cc2)nc2ccccc21	i	i	i	i	i	i	nt	nt
CCOC(=O)c1cc2c(=O)n3ccccc3nc2n(Cc2ccco2)c1=NC(=O)c1ccc(OC)cc1	i	i	i	i	i	i	nt	nt
O=C(NCc1ccc2c(c1)OCO2)C(=O)NCC1OCCN1S(=O)(=O)c1ccc(Br)cc1 (centres undefined)	i	i	29	i	i	i	i	40
SMILES	TAAR1 antagonist	OX1R antag-1	GPR7 antag	CHO parental Ca	TAAR1 ag	OX1R antag-2	GPR7 antag cf	MCHR1 antag
CCCCCCCCCCOC(=O)Cn1c(COc2ccccc2C)[n+](C)c2ccccc21	nt	i	28	43	nt	53	83	88
COc1ccc(C2CCCN2CC(O)COc2ccccc2C(C)C)cc1 (centres undefined)	i	i	24	i	i	i	33	41
OC(c1ccc(F)c(F)c1)c1nc(-c2ccccc2)cs1 (centres undefined)	i	nt	nt	nt	i	nt	nt	nt
CCCC1CC(C(=O)NC(C(C)Cl)C2OC(SC)C(O)C(O)C2O)N(C)C1 (centres undefined)	i	i	i	i	i	i	nt	nt
N#Cc1nc(COc2ccccc2)oc1NCCN1CCOCC1	i	i	i	i	i	i	nt	nt
CCCNC(=O)COC(=O)c1cccnc1Nc1ccccc1F	i	i	i	i	i	i	nt	nt
O=C(CN1C(=O)CSc2ccc(S(=O)(=O)N3CCOCC3)cc21)NCc1cccnc1	i	i	i	i	i	i	nt	nt
COc1ccc(N2CCN(c3oc(COc4ccccc4)nc3C#N)CC2)cc1	i	i	44	i	i	i	49	46
CSc1ccccc1OCc1cc(C(=O)N2CCC(Oc3cccnc3)CC2)no1	i	i	28	i	i	i	i	47
CC(CC(=O)NC1CCCC1)c1ccccc1 (centres undefined)	i	i	34.1	i	i	i	i	i
NC(=S)N=Nc1c(O)[nH]c2c(Br)cc(Br)cc12	i	i	33.5	i	i	i	i	27.6
CCCC(=O)Nc1ccc(NC(=O)c2ccco2)c(OC)c1	i	i	i	i	i	i	nt	nt
CCC(C)Oc1ccc(C(=O)Nc2ccc(CN3CCOCC3)cc2)cc1 (centres undefined)	i	nt	i	nt	i	nt	nt	nt
CCOC(=O)C1=C(COC(=O)/C=C/c2ccc(OC)cc2)NC(=O)NC1C (centres undefined)	i	nt	nt	nt	i	nt	nt	nt
CN(C)c1ccc(CNC(=O)C2(C)Cc3c(-c4cccc(C(F)(F)F)c4)ccnc3O2)cc1 (centres undefined)	i	nt	nt	nt	i	nt	nt	nt
O=S(=O)(NCCCSc1ccccc1)c1ccccc1F	i	i	25	i	i	i	i	i
CCN(CC)CCNC(=O)c1ccc(NC(=O)c2ccc(S(=O)(=O)N(C)c3ccccc3OC)cc2)cc1	i	nt	nt	nt	i	nt	nt	nt
COc1ccc(C(C(=O)NCc2ccccc2)N(Cc2cccnc2)C(=O)c2snc(C(N)=O)c2N)cc1OC (centres undefined)	i	i	i	i	i	i	nt	nt
O=S(=O)(c1cnc(Cl)c(Cl)c1)N1CCCc2ccccc21	i	i	30	i	i	i	61	52
O=C(CN1C(=O)S/C(=C\c2ccccc2)C1=O)NNC(=O)c1ccccc1O	i	i	i	i	i	i	nt	nt
CCOc1ccc2nc(NC(=O)CSc3cn[nH]n3)sc2c1	i	i	22.0	i	i	i	i	i
O=C(NCc1cccnc1)c1cc(-c2ccc(Cl)cc2)oc1C(F)(F)F	i	i	34	i	i	i	24	i
CCOc1ccc(N(C)S(=O)(=O)c2c[nH]c(C(=O)OC)c2)cc1	i	i	i	i	i	i	nt	nt
O=C(NCCc1ccccc1)C(=O)NC1CCCCC1	i	i	i	i	i	i	nt	nt

High-throughput results from PubChem BioAssay.
